In ChEMBL document CHEMBL1255429, “Efflux pumps are involved in the defense of Gram-negative bacteria against the natural products isobavachalcone and diospyrone” (2010):
Converted amounts (≈) assume the structure as drawn.

Assays:
Assay type in all cases: functional
Enterobacter cloacae [1] = assay: Antimicrobial activity against Enterobacter cloacae Ec1194 after 18 hrs by rapid INT colorimetric assay; conditions: Ec1194, 18 h
Outline: (§1)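 Strains precultured overnight on Mueller-Hinton agar. Sample dissolved in DMSO-MHB, twofold serial dilutions in MHB, inoculum 1.5 × 10^6 CFU/ml; final DMSO below 2.5%. Incubated 37°C 18 h, then 0.2 mg/ml INT added, 30 min at 37°C. MIC = lowest concentration preventing yellow-to-pink change (complete growth inhibition). DMSO-only wells as negative control.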

Klebsiella pneumoniae [2] = assay: Antimicrobial activity against Klebsiella pneumoniae KP63 after 18 hrs by rapid INT colorimetric assay; conditions: KP63, 18 h; outline: as §1
Klebsiella aerogenes [3] = assay: Antimicrobial activity against Enterobacter aerogenes EA298 after 18 hrs by rapid INT colorimetric assay in presence of efflux pump inhibitor phenylalanine arginine; conditions: EA298, 18 h
Klebsiella aerogenes [4] = assay: Antimicrobial activity against Enterobacter aerogenes EA289 after 18 hrs by rapid INT colorimetric assay; conditions: EA289, 18 h; outline: as §1
Escherichia coli [5] = assay: Antimicrobial activity against tetracycline-resistant Escherichia coli AG100A after 18 hrs by rapid INT colorimetric assay in presence of efflux pump inhibitor phenylalanine arginine
Outline: (§2)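 Broth microdilution MIC in Mueller-Hinton broth with PAßN at a final 20 μg/ml throughout. Twofold dilutions of sample from DMSO-MHB stock; inoculum 1.5 × 10^6 CFU/ml; 18 h at 37°C, final DMSO <2.5%. Growth read by INT (0.2 mg/ml, 30 min, 37°C). MIC taken as lowest concentration with no pink colour.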

Klebsiella pneumoniae [6] = assay: Antimicrobial activity against Klebsiella pneumoniae KP55 after 18 hrs by rapid INT colorimetric assay in presence of efflux pump inhibitor phenylalanine arginine; conditions: KP55, 18 h
Klebsiella pneumoniae [7] = assay: Antimicrobial activity against Klebsiella pneumoniae ATCC 11296 after 18 hrs by rapid INT colorimetric assay; conditions: ATCC 11296, 18 h
Outline: (§3)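 Strains precultured overnight on Mueller-Hinton agar. Samples dissolved in DMSO-MHB, serially diluted twofold in MHB, inoculum 1.5 × 10^6 CFU/ml in MHB added; 37°C, 18 h; final DMSO <2.5%. 0.2 mg/ml INT then added, 30 min at 37°C. MIC = lowest concentration preventing yellow-to-pink reduction, i.e. complete growth inhibition.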

Pseudomonas aeruginosa [8] = assay: Antimicrobial activity against Pseudomonas aeruginosa PAO1 after 18 hrs by rapid INT colorimetric assay in presence of efflux pump inhibitor phenylalanine arginine; conditions: PAO1, 18 h
Escherichia coli [9] = assay: Antimicrobial activity against Escherichia coli ATCC 8739 after 18 hrs by rapid INT colorimetric assay; conditions: ATCC 8739, 18 h; outline: as §3
Klebsiella aerogenes [10] = assay: Antimicrobial activity against Enterobacter aerogenes EA294 after 18 hrs by rapid INT colorimetric assay in presence of efflux pump inhibitor phenylalanine arginine; conditions: EA294, 18 h
Klebsiella pneumoniae [11] = assay: Antimicrobial activity against Klebsiella pneumoniae KP55 after 18 hrs by rapid INT colorimetric assay; conditions: KP55, 18 h; outline: as §1
Escherichia coli [12] = assay: Antimicrobial activity against Escherichia coli ATCC 8739 after 18 hrs by rapid INT colorimetric assay in presence of efflux pump inhibitor phenylalanine arginine; conditions: ATCC 8739, 18 h; outline: as §2
Klebsiella aerogenes [13] = assay: Antimicrobial activity against Enterobacter aerogenes EA27 after 18 hrs by rapid INT colorimetric assay; conditions: EA27, 18 h; outline: as §1
Escherichia coli [14] = assay: Antimicrobial activity against Escherichia coli AG100A after 18 hrs by rapid INT colorimetric assay in presence of efflux pump inhibitor phenylalanine arginine
Klebsiella aerogenes [15] = assay: Antimicrobial activity against Enterobacter aerogenes EA-CM64 after 18 hrs by rapid INT colorimetric assay in presence of efflux pump inhibitor phenylalanine arginine; conditions: EA-CM64, 18 h
Klebsiella aerogenes [16] = assay: Antimicrobial activity against Enterobacter aerogenes EA289 after 18 hrs by rapid INT colorimetric assay in presence of efflux pump inhibitor phenylalanine arginine; conditions: EA289, 18 h
Enterobacter cloacae [17] = assay: Antimicrobial activity against Enterobacter cloacae Ec07769 after 18 hrs by rapid INT colorimetric assay in presence of efflux pump inhibitor phenylalanine arginine; conditions: Ec07769, 18 h
Escherichia coli [18] = assay: Antimicrobial activity against Escherichia coli ATCC 10536 after 18 hrs by rapid INT colorimetric assay; conditions: ATCC 10536, 18 h; outline: as §1
Klebsiella aerogenes [19] = assay: Antimicrobial activity against Enterobacter aerogenes EA298 after 18 hrs by rapid INT colorimetric assay; conditions: EA298, 18 h; outline: as §3
Pseudomonas aeruginosa [20] = assay: Antimicrobial activity against Pseudomonas aeruginosa PA124 after 18 hrs by rapid INT colorimetric assay; conditions: PA124, 18 h; outline: as §3
Escherichia coli [21] = assay: Antimicrobial activity against tetracycline-resistant Escherichia coli AG102 after 18 hrs by rapid INT colorimetric assay in presence of efflux pump inhibitor phenylalanine arginine; conditions: AG102, 18 h; outline: as §2
Klebsiella aerogenes [22] = assay: Antimicrobial activity against Enterobacter aerogenes EA5 after 18 hrs by rapid INT colorimetric assay in presence of efflux pump inhibitor phenylalanine arginine; conditions: EA5, 18 h
Pseudomonas aeruginosa [23] = assay: Antimicrobial activity against Pseudomonas aeruginosa PA124 after 18 hrs by rapid INT colorimetric assay in presence of efflux pump inhibitor phenylalanine arginine; conditions: PA124, 18 h
Klebsiella aerogenes [24] = assay: Antimicrobial activity against Enterobacter aerogenes ATCC 13048 after 18 hrs by rapid INT colorimetric assay; conditions: ATCC 13048, 18 h; outline: as §1
Pseudomonas aeruginosa [25] = assay: Antimicrobial activity against Pseudomonas aeruginosa PAO1 after 18 hrs by rapid INT colorimetric assay; conditions: PAO1, 18 h; outline: as §3
Enterobacter cloacae [26] = assay: Antimicrobial activity against Enterobacter cloacae Ec1194 after 18 hrs by rapid INT colorimetric assay in presence of efflux pump inhibitor phenylalanine arginine; conditions: Ec1194, 18 h; outline: as §2
Klebsiella pneumoniae [27] = assay: Antimicrobial activity against Klebsiella pneumoniae ATCC 11296 after 18 hrs by rapid INT colorimetric assay in presence of efflux pump inhibitor phenylalanine arginine; conditions: ATCC 11296, 18 h
Klebsiella aerogenes [28] = assay: Antimicrobial activity against Enterobacter aerogenes EA3 after 18 hrs by rapid INT colorimetric assay in presence of efflux pump inhibitor phenylalanine arginine; conditions: EA3, 18 h
Klebsiella pneumoniae [29] = assay: Antimicrobial activity against Klebsiella pneumoniae KP63 after 18 hrs by rapid INT colorimetric assay in presence of efflux pump inhibitor phenylalanine arginine; conditions: KP63, 18 h
Klebsiella aerogenes [30] = assay: Antimicrobial activity against Enterobacter aerogenes EA294 after 18 hrs by rapid INT colorimetric assay; conditions: EA294, 18 h; outline: as §3
Escherichia coli [31] = assay: Antimicrobial activity against tetracycline-resistant Escherichia coli AG102 after 18 hrs by rapid INT colorimetric assay; conditions: AG102, 18 h; outline: as §3
Escherichia coli [32] = assay: Antimicrobial activity against tetracycline-resistant Escherichia coli AG100A after 18 hrs by rapid INT colorimetric assay; outline: as §3
Escherichia coli [33] = assay: Antimicrobial activity against Escherichia coli AG100 after 18 hrs by rapid INT colorimetric assay in presence of efflux pump inhibitor phenylalanine arginine; conditions: AG100, 18 h
Escherichia coli [34] = assay: Antimicrobial activity against Escherichia coli AG100A after 18 hrs by rapid INT colorimetric assay; outline: as §3
Klebsiella aerogenes [35] = assay: Antimicrobial activity against Enterobacter aerogenes EA5 after 18 hrs by rapid INT colorimetric assay; conditions: EA5, 18 h; outline: as §1
Escherichia coli [36] = assay: Antimicrobial activity against Escherichia coli ATCC 10536 after 18 hrs by rapid INT colorimetric assay in presence of efflux pump inhibitor phenylalanine arginine beta-naphthylamide; conditions: ATCC 10536, 18 h; outline: as §2
Klebsiella aerogenes [37] = assay: Antimicrobial activity against Enterobacter aerogenes EA-CM64 after 18 hrs by rapid INT colorimetric assay; conditions: EA-CM64, 18 h; outline: as §3
Escherichia coli [38] = assay: Antimicrobial activity against Escherichia coli AG100 after 18 hrs by rapid INT colorimetric assay; conditions: AG100, 18 h; outline: as §3
Klebsiella aerogenes [39] = assay: Antimicrobial activity against Enterobacter aerogenes ATCC 13048 after 18 hrs by rapid INT colorimetric assay in presence of efflux pump inhibitor phenylalanine arginine; conditions: ATCC 13048, 18 h
Enterobacter cloacae [40] = assay: Antimicrobial activity against Enterobacter cloacae Ec07769 after 18 hrs by rapid INT colorimetric assay; conditions: Ec07769, 18 h; outline: as §1
Klebsiella aerogenes [41] = assay: Antimicrobial activity against Enterobacter aerogenes EA3 after 18 hrs by rapid INT colorimetric assay; conditions: EA3, 18 h; outline: as §1
Klebsiella aerogenes [42] = assay: Antimicrobial activity against Enterobacter aerogenes EA27 after 18 hrs by rapid INT colorimetric assay in presence of efflux pump inhibitor phenylalanine arginine; conditions: EA27, 18 h

CC(C)=CCc1c(O)ccc(C(=O)/C=C/c2ccc(O)cc2)c1O [ISOBAVACHALCONE]
MIC (Enterobacter cloacae [1]): 64 µg/mL (≈ 197 µM)
MIC (Klebsiella pneumoniae [2]): 16 µg/mL (≈ 49.3 µM)
MIC (Klebsiella aerogenes [3]): 0.5 µg/mL
MIC (Klebsiella aerogenes [4]): 256 µg/mL (≈ 789 µM)
MIC (Escherichia coli [5]): 8 µg/mL
MIC (Klebsiella pneumoniae [6]): 4 µg/mL
MIC (Klebsiella pneumoniae [7]): 32 µg/mL (≈ 98.7 µM)
MIC (Pseudomonas aeruginosa [8]): 16 µg/mL
MIC (Escherichia coli [9]): 256 µg/mL (≈ 789 µM)
MIC (Klebsiella aerogenes [10]): 0.5 µg/mL
MIC (Klebsiella pneumoniae [11]): 32 µg/mL (≈ 98.7 µM)
MIC (Escherichia coli [12]): 8 µg/mL
MIC (Klebsiella aerogenes [13]): 256 µg/mL (≈ 789 µM)
MIC (Escherichia coli [14]): 0.25 µg/mL
MIC (Klebsiella aerogenes [15]): 256 µg/mL
MIC (Klebsiella aerogenes [16]): 16 µg/mL
MIC (Enterobacter cloacae [17]): 8 µg/mL
MIC (Escherichia coli [18]): 128 µg/mL (≈ 395 µM)
MIC (Klebsiella aerogenes [19]): 8 µg/mL (≈ 24.7 µM)
MIC (Pseudomonas aeruginosa [20]): 64 µg/mL (≈ 197 µM)
MIC (Escherichia coli [21]): 8 µg/mL
MIC (Klebsiella aerogenes [22]): 16 µg/mL
MIC (Pseudomonas aeruginosa [23]): 4 µg/mL
MIC (Klebsiella aerogenes [24]): 256 µg/mL (≈ 789 µM)
MIC (Pseudomonas aeruginosa [25]): 64 µg/mL (≈ 197 µM)
MIC (Enterobacter cloacae [26]): 1 µg/mL
MIC (Klebsiella pneumoniae [27]): 4 µg/mL
MIC (Klebsiella aerogenes [28]): 32 µg/mL
MIC (Klebsiella pneumoniae [29]): 0.5 µg/mL
MIC (Klebsiella aerogenes [30]): 32 µg/mL (≈ 98.7 µM)
MIC (Escherichia coli [31]): 64 µg/mL (≈ 197 µM)
MIC (Escherichia coli [32]): 64 µg/mL (≈ 197 µM)
MIC (Escherichia coli [33]): 0.5 µg/mL
MIC (Escherichia coli [34]): 16 µg/mL (≈ 49.3 µM)
MIC (Klebsiella aerogenes [35]): 64 µg/mL (≈ 197 µM)
MIC (Escherichia coli [36]): 2 µg/mL
MIC (Klebsiella aerogenes [37]): > 256 µg/mL
MIC (Escherichia coli [38]): 64 µg/mL (≈ 197 µM)
MIC (Klebsiella aerogenes [39]): 16 µg/mL
MIC (Enterobacter cloacae [40]): 128 µg/mL (≈ 395 µM)
MIC (Klebsiella aerogenes [41]): 128 µg/mL (≈ 395 µM)
MIC (Klebsiella aerogenes [42]): 8 µg/mL
